The test system of data set [1] is Rattus norvegicus. Nature of the data set: Anticonvulsant activity in Sprague-Dawley rat assessed as protection against maximal electroshock-induced seizures at 30 mg/kg, po after 2 hrs. In kind it is functional, organism-based. Details: dose 30 mg/kg. The gist of the method:
(§1)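 Rats dosed orally at 30 mg/kg and tested in MES at several time points after dosing. Protection means seizures were prevented. Result is recorded as number of animals protected over number tested.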
On the technique in general: In the maximal electroshock model the usual endpoint is tonic extension of the hind limbs.

Data set [2] deals with Mus musculus. The experiment in a line: Anticonvulsant activity in CF1 mouse assessed as protection against subcutaneous metrazole-induced seizures at 30 mg/kg, ip after 0.5 hrs. In kind it is functional, organism-based. Details: dose 30 mg/kg. The gist of the method: (§2)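 Mice given compound i.p. at 30, 100 or 300 mg/kg and tested 0.5 or 4 h after dosing. Seizures were induced by maximal electroshock (MES) or subcutaneous metrazole (ScMet). Prevention of seizures counts as protection. Result is recorded as number of animals protected over number tested.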

In data set [3] the test system is Rattus norvegicus. The experiment in a line: Anticonvulsant activity in Sprague-Dawley rat assessed as protection against maximal electroshock-induced seizures at 30 mg/kg, po after 4 hrs. It counts as functional, organism-based. Further details: dose 30 mg/kg. The gist of the method: as §1
Data set [4] deals with T1, 5-hydroxytryptamine receptor 1A (Homo sapiens, UniProt P08908).
T1 sequence (P08908 whole entry): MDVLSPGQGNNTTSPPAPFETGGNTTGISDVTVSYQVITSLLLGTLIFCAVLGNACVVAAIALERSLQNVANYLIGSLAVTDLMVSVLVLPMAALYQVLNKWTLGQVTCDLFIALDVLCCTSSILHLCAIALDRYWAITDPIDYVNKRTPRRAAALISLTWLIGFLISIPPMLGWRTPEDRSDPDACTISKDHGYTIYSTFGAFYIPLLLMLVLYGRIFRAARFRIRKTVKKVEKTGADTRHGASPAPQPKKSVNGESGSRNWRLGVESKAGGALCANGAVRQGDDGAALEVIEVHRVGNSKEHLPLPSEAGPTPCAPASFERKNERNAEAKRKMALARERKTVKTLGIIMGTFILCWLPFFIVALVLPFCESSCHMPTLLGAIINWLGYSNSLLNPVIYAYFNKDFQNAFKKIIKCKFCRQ
Nature of the data set: Displacement of [3H]8-OH-DPAT from human 5HT1A receptor expressed in HEK293 cells after 1 hr. It counts as cell-based.

Data set [5] has as its system Mus musculus. Nature of the data set: Neurotoxicity in CF1 mouse assessed as minimal motor impairment at 30 mg/kg, ip after 0.5 hrs by rotorod test. The following applies: in vivo. Details: dose 30 mg/kg, route intraperitoneal. In kind it is toxicity, organism-based. The gist of the method:
(§3)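 Rotarod neurotoxicity screen in mice dosed i.p. at 30, 100 or 300 mg/kg, read 0.5 or 4 h after dosing. The animal must stay on a rod rotating at 6 rpm without falling, measured 3 times within 1 min. A fall counts as minimal motor impairment. Result is recorded as impaired animals over animals used.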
A general note: Falling from the rotarod earlier than controls is read as motor impairment.

The subject of data set [6] is Mus musculus. The experiment in a line: Anticonvulsant activity in CF1 mouse assessed as protection against subcutaneous metrazole-induced seizures at 30 mg/kg, ip after 4 hrs. Further details: dose 30 mg/kg. It counts as functional, organism-based. The gist of the method: as §2
Data set [7] concerns Mus musculus. The experiment in a line: Anticonvulsant activity in CF1 mouse assessed as protection against subcutaneous metrazole-induced seizures at 100 mg/kg, ip after 0.5 hrs. In kind it is functional, organism-based. Further details: dose 100 mg/kg. The essentials:
as §2

Data set [8] deals with T2, Adrenergic receptor alpha-1 (Rattus norvegicus, UniProt P15823+P23944+P43140).
T2 sequence (P15823 whole entry): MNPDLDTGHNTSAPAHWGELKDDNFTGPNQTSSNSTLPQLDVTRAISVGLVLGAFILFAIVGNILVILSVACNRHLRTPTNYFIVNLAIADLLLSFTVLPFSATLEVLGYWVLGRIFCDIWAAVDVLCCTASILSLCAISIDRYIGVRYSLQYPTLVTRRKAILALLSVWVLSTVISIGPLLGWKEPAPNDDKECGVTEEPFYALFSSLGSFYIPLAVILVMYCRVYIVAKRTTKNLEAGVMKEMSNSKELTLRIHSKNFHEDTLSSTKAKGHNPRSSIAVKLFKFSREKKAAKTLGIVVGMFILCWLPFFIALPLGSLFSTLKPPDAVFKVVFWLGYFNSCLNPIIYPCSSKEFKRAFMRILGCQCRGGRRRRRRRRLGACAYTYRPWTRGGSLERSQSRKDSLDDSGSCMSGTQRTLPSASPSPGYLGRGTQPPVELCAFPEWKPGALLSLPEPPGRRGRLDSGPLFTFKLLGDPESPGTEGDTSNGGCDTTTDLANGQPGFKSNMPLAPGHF
T2 sequence (P23944 whole entry): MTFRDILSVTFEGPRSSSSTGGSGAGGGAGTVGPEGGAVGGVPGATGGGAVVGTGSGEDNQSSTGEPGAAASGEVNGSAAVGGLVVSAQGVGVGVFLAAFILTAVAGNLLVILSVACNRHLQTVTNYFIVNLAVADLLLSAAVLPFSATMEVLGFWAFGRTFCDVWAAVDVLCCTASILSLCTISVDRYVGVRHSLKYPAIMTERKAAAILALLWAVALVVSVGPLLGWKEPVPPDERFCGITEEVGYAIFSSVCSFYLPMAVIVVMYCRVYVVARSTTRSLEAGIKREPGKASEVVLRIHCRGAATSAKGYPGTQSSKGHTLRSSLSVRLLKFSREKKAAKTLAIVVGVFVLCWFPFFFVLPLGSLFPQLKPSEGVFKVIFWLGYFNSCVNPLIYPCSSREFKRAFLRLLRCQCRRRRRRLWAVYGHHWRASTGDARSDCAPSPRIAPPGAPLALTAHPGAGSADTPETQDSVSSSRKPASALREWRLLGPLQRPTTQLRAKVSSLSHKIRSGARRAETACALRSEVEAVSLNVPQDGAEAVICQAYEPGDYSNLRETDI
T2 sequence (P43140 whole entry): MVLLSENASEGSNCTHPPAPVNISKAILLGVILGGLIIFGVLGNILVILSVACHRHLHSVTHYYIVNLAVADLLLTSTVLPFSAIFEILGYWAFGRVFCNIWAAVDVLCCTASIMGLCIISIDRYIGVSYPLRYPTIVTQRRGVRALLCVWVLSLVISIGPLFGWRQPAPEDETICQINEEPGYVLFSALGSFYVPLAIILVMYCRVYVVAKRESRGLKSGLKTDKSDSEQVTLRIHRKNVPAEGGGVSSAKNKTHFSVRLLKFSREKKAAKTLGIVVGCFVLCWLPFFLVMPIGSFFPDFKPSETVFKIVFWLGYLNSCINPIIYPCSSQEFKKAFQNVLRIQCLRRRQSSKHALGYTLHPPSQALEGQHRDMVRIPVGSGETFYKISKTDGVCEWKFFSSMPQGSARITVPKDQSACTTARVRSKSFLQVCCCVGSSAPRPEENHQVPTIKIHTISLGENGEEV
The experiment in a line: Displacement of [3H]prazosin from alpha1-adrenergic receptor in rat cerebral cortex after 30 mins by scintillation counting. It counts as tissue-based. The gist of the method:
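Radioligand binding on rat brain tissue membranes, run in 96-well format. [3H]prazosin was used for α1 (n = 2) and [3H]CGP-12177 for β1 (n = 2). Ki was calculated by the Cheng–Prusoff equation.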

In data set [9] the test system is Rattus norvegicus. Nature of the data set: Neurotoxicity in Sprague-Dawley rat assessed as minimal motor impairment at 30 mg/kg, po after 4 hrs by rotorod test. The following applies: in vivo.
For data set [10], the system named is Rattus norvegicus. Nature of the data set: Neurotoxicity in Sprague-Dawley rat assessed as minimal motor impairment at 30 mg/kg, po after 2 hrs by rotorod test. The following applies: in vivo.
For data set [11], the system named is Mus musculus. Nature of the data set: Neurotoxicity in CF1 mouse assessed as minimal motor impairment at 300 mg/kg, ip after 0.5 hrs by rotorod test. It counts as toxicity, organism-based. Further details: dose 300 mg/kg, route intraperitoneal. The following applies: in vivo. The essentials: as §3

pKi: −log10 of the molar value. Calls of active or inactive are those of the source. No cut-off for these calls is given here.

Data on one compound can be found in ChEMBL document CHEMBL2401625, “Synthesis and evaluation of pharmacological properties of some new xanthone derivatives with piperazine moiety” (Bioorg Med Chem Lett, 2013).

In general, pKi refers to −log10 of the Ki, conventionally taken in molar units. A lower pKi goes with a high Ki. As usually defined, the Ki is the dissociation constant of the complex between target and ligand, obtained from inhibition or displacement. A high value points to lower affinity. `Cl.Cl.Cl.O=c1c2ccc(Cl)cc2oc2c(CN3CCN(CCO)CC3)cccc12`: the outcome in the data set on Rattus norvegicus [1], in the data set on Mus musculus [2], with Mus musculus [6] and in the data set with Mus musculus [7] was inactive. The result in the data set with Rattus norvegicus [3] was Active. The pKi in data set [4] was 5.35. The Activity result is on record as “Non-toxic” in the data set on Mus musculus [5], “Non-toxic” in the data set on Rattus norvegicus [9], “Non-toxic” in the data set with Rattus norvegicus [10] and “Toxic” with Mus musculus [11]. The compound further returned a Ki in data set [8] of 3.93 µM.
